According to ChEMBL document CHEMBL2401702, “A class of sulfonamides with strong inhibitory action against the α-carbonic anhydrase from Trypanosoma cruzi” (J Med Chem, 2013):
Calls of active or inactive are those of the source. The calls are words filed in the database; no cut-off is given here.

Columns and labels:
[1] = Inhibition of Trypanosoma cruzi carbonic anhydrase preincubated for 15 mins to 6 hrs by CO2 hydration stopped-flow assay
Method in brief: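 Recombinant TcCA prepared in-house. Stopped-flow CO2 hydration assay with 0.2 mM phenol red read at 557 nm, in 20 mM HEPES pH 7.5 with 20 mM Na2SO4, at 20 °C. CO2 1.7–17 mM. Initial rates taken over 10–100 s and uncatalyzed rates subtracted. Inhibitor diluted down to 0.01 nM and preincubated with enzyme 15 min at room temperature or 6 h at 4 °C. KI by nonlinear least squares, mean of ≥3 determinations.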

Carbonic anhydrase 2 = Carbonic anhydrase 2 (Homo sapiens, UniProt P00918); assay: Inhibition of human carbonic anhydrase 2 preincubated for 15 mins to 6 hrs by CO2 hydration stopped-flow assay
Carbonic anhydrase 1 = Carbonic anhydrase 1 (Homo sapiens, UniProt P00915); assay: Inhibition of human carbonic anhydrase 1 preincubated for 15 mins to 6 hrs by CO2 hydration stopped-flow assay
Trypanosoma cruzi = assay: Antitrypanosomal activity against Trypanosoma cruzi epimastigotes at 64 to 256 uM by ELISA; type: functional, organism-based
Method in brief: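 Resazurin viability assay on log-phase T. cruzi epimastigotes (strains DM28 and Y). Cultures seeded 24 h at 28 °C, plated and incubated a further 48 h at 28 °C. Resazurin added, incubation 1–6 h, then dual-wavelength absorbance at 490 and 595 nm with background subtracted. Compounds tested at 256, 128 and 64 μM. Benznidazole as reference. Three experiments, each in triplicate.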

Carbonic anhydrase 1, sequence (P00915 whole entry): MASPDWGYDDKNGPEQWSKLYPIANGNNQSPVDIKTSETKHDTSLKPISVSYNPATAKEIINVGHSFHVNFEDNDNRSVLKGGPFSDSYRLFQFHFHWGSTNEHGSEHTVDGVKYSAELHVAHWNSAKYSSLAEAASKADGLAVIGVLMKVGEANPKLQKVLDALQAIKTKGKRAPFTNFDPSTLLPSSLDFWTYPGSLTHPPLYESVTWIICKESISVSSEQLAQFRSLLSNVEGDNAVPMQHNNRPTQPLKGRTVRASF

Compound NS(=O)(=O)c1ccc(NC(=O)Cc2ccccc2Br)cc1 has a Ki [1] of 8.9 nM.
In the case of COc1ccc(CC(=O)Nc2ccc(S(N)(=O)=O)cc2Cl)cc1, the Ki [1] is reported as 7.9 nM.
Compound NS(=O)(=O)c1ccc(CCNC(=O)Cc2ccc(Cl)cc2)cc1 has a Ki [1] of 11.8 nM, a Ki (Carbonic anhydrase 2) of 6.4 nM and a Ki (Carbonic anhydrase 1) of 9.7 nM.
COc1ccc(CC(=O)Nc2ccc(S(N)(=O)=O)cc2Br)cc1 showed a Ki [1] of 7.2 nM.
Compound NS(=O)(=O)c1ccc(NC(=O)Cc2ccc(F)cc2)c(Br)c1 has a Ki [1] of 9 nM.
NS(=O)(=O)c1ccc(CNC(=O)Cc2ccc(F)cc2)cc1 showed a Ki [1] of 3.7 nM.
For NS(=O)(=O)c1ccc(NC(=O)Cc2ccc(Cl)cc2)c(F)c1, the Activity (Trypanosoma cruzi) was “inactive” and the Ki [1] was 1.2 nM.
For NS(=O)(=O)c1ccc(CCNC(=O)Cc2ccccc2Br)cc1, the Activity (Trypanosoma cruzi) was “inactive” and the Ki [1] was 3.3 nM.
In the case of NS(=O)(=O)c1ccc(NC(=O)Cc2ccc(F)cc2)cc1, the Ki [1] is reported as 8.5 nM.
NS(=O)(=O)c1ccc(NC(=O)Cc2ccccc2Br)c(Br)c1 gave a Ki [1] of 10.9 nM.
For COc1ccc(CC(=O)Nc2nnc(S(N)(=O)=O)s2)cc1, the Activity (Trypanosoma cruzi) was “inactive” and the Ki [1] was 0.51 nM.
NS(=O)(=O)c1ccc(CNC(=O)Cc2ccc(Cl)cc2)cc1 gave a Ki [1] of 12.5 nM.
NS(=O)(=O)c1ccc(CNC(=O)Cc2ccccc2Br)cc1 gave a Ki [1] of 9 nM.
In the case of NS(=O)(=O)c1ccc(NC(=O)Cc2ccc(Cl)cc2)cc1, the Ki [1] is reported as 2.7 nM.
NS(=O)(=O)c1ccc(CCNC(=O)Cc2ccc(F)cc2)cc1 gave a Ki [1] of 9.1 nM.
Compound NS(=O)(=O)c1ccc(NC(=O)Cc2ccc(Cl)cc2)c(Br)c1 has a Ki [1] of 7.1 nM.
In the case of NS(=O)(=O)c1ccc(NC(=O)Cc2ccccc2Br)c(F)c1, the Activity (Trypanosoma cruzi) is reported as “inactive” and the Ki [1] is reported as 1.6 nM.
Work on NS(=O)(=O)c1ccc(NC(=O)Cc2ccc(F)cc2)c(F)c1 yielded a Ki [1] of 8.3 nM.
Work on NS(=O)(=O)c1nnc(NC(=O)Cc2ccc(F)cc2)s1 yielded a Ki [1] of 7.6 nM.
Compound NS(=O)(=O)c1ccc(NC(=O)Cc2ccccc2Br)c(Cl)c1 has a Ki [1] of 7.8 nM.
Compound COc1ccc(CC(=O)NCc2ccc(S(N)(=O)=O)cc2)cc1 has a Ki [1] of 7.4 nM.
COc1ccc(CC(=O)Nc2ccc(S(N)(=O)=O)cc2)cc1 gave a Ki [1] of 8 nM.
Work on NS(=O)(=O)c1ccc(NC(=O)Cc2ccc(Cl)cc2)c(Cl)c1 yielded a Ki [1] of 7.7 nM.
NS(=O)(=O)c1nnc(NC(=O)Cc2ccccc2Br)s1 gave a Ki [1] of 0.83 nM.
With NS(=O)(=O)c1nnc(NC(=O)Cc2ccc(Cl)cc2)s1 the Activity (Trypanosoma cruzi) was “inactive” and the Ki [1] was 0.95 nM.
For COc1ccc(CC(=O)Nc2ccc(S(N)(=O)=O)cc2F)cc1, the Ki [1] was 4.1 nM.
Compound NS(=O)(=O)c1ccc(NC(=O)Cc2ccc(F)cc2)c(Cl)c1 has a Ki [1] of 7 nM.
COc1ccc(CC(=O)NCCc2ccc(S(N)(=O)=O)cc2)cc1 gave a Ki [1] of 7.5 nM, a Ki (Carbonic anhydrase 2) of 0.81 nM and a Ki (Carbonic anhydrase 1) of 3.7 nM.
